Reference: ChEMBL document CHEMBL1146547, “Bulbinelonesides A-E, phenylanthraquinone glycosides from the roots of Bulbinella floribunda” (J Nat Prod, 2003)
Values after ≈ are worked out from the molar mass of the structure shown.

Key:
HSC-2 = assay: Cytotoxicity against human HSC2 cells by MTT assay; assay type: functional, cell-based
Method in brief: (§1)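 Cells were grown in DMEM with 10% heat-inactivated FBS and penicillin/streptomycin under humidified 5% CO2. HPC came from premolar pulp explants and were used at passages 5–10. Cells were trypsinized, seeded at 6 × 10^3 to 1.2 × 10^4, incubated 24 h, washed with PBS, then exposed to compound for 24 h. MTT (0.2 mg/mL, 4 h) was added, cells were lysed in DMSO, and A540 was read. LD50 was taken from the dose-response curve.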

[1] = Cytotoxicity against human HPC by MTT assay; method in brief: as §1

Structure (SMILES): COc1cc(O)c(C(C)=O)c(O)c1-c1c(C)cc(O)c2c1C(=O)c1cccc(O)c1C2=O
- IC50 (HSC-2): 25 µg/mL (≈ 57.6 µM)
- IC50 [1]: 57 µg/mL (≈ 131 µM)

Structure (SMILES): COc1cc(O[C@@H]2O[C@H](CO)[C@@H](O)[C@H](O)[C@H]2O)c(-c2c(C)cc(O)c3c2C(=O)c2cccc(O)c2C3=O)c(O)c1C(C)=O [BULBINELONESIDE A]
- IC50 (HSC-2): 36 µg/mL (≈ 60.3 µM)
- IC50 [1]: > 120 µg/mL

Structure (SMILES): CC(=O)c1c(O)cc(O[C@@H]2OC[C@@H](O)[C@H](O)[C@H]2O)c(-c2c(C)cc(O)c3c2C(=O)c2cccc(O)c2C3=O)c1O [BULBINELONESIDE B]
- IC50 (HSC-2): 56 µg/mL (≈ 101 µM)
- IC50 [1]: > 120 µg/mL

Structure (SMILES): CC(=O)c1c(O[C@@H]2OC[C@@H](O)[C@H](O)[C@H]2O)cc(O)c(-c2c(C)cc(O)c3c2C(=O)c2cccc(O)c2C3=O)c1O [BULBINELONESIDE C]
- IC50 (HSC-2): > 120 µg/mL
- IC50 [1]: > 120 µg/mL

Structure (SMILES): CC(=O)c1c(O[C@@H]2O[C@H](CO)[C@@H](O)[C@H](O)[C@H]2O)cc(O)c(-c2c(C)cc(O)c3c2C(=O)c2cccc(O)c2C3=O)c1O [BULBINELONESIDE D]
- IC50 (HSC-2): > 120 µg/mL
- IC50 [1]: > 120 µg/mL

Structure (SMILES): CC(=O)c1c(O[C@@H]2OC[C@@H](O)[C@H](O[C@@H]3O[C@H](CO)[C@@H](O)[C@H](O)[C@H]3O)[C@H]2O)cc(O)c(-c2c(C)cc(O)c3c2C(=O)c2cccc(O)c2C3=O)c1O [BULBINELONESIDE E]
- IC50 (HSC-2): > 120 µg/mL
- IC50 [1]: > 120 µg/mL

Structure (SMILES): COc1cc([C@@H]2c3cc4c(cc3[C@@H](O[C@@H]3O[C@@H]5CO[C@@H](C)O[C@H]5[C@H](O)[C@H]3O)[C@H]3COC(=O)[C@H]23)OCO4)cc(OC)c1O [ETOPOSIDE]
- IC50 (HSC-2): 24 µg/mL (≈ 40.8 µM)
- IC50 [1]: > 120 µg/mL

Structure (SMILES): COc1cc(O)c(-c2c(C)cc(O)c3c2C(=O)c2cccc(O)c2C3=O)c(O)c1C(C)=O [KNIPHOLONE]
- IC50 (HSC-2): 33 µg/mL (≈ 76 µM)
- IC50 [1]: > 120 µg/mL
